Reference: publication PMC5855380 (Pharmacognosy Research, 2018)
Converted amounts (≈) assume the structure as drawn.

System: HDFn cells
Test: PrestoBlue cell viability assay, HDFn
Format: cell-based
Conditions: Homo sapiens, 96 h, read-out: IC50 (half maximal inhibitory concentration), HDFn
Procedure, shortened: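 HDFn cells grown in DMEM with 10% FBS and 1X antibiotic-antimycotic (37°C, 5% CO2); seeded at 1×10^4 viable cells/well and attached overnight. Test compound (DMSO stock, 0.1% final DMSO) added in two-fold dilutions, 50–0.39 µg/mL final, for 4 days. PrestoBlue 2 h; absorbance 570 nm normalized to 600 nm. Untreated, Zeocin and media-only background wells. Triplicates; IC50 from dose-response curves.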

Compound | IC50 [µg/mL]
CC1(C)CC[C@]2(C(=O)O)CC[C@]3(C)C(=CC[C@@H]4[C@@]5(C)CC[C@H](O)C(C)(C)[C@@H]5CC[C@]43C)[C@@H]2C1 [Compound 2, oleanolic acid] | 29.5 (≈ 64.6 µM)
CC(C)=CCC/C(C)=C/CC/C(C)=C/CC/C=C(\C)CC/C=C(\C)CCC=C(C)C [Compound 3, squalene] | 0.1 (≈ 0.243 µM)
